The source made the active and inactive calls. No cut-off for these calls is given here.
Tests used:
[1] = tested on: A549; assay: Binding affinity to human TERT promoter DNA sequence in human A549 cells assessed as decrease in TERT mRNA expression after 24 hrs by semi-quantitative PCR analysis; assay type: cell-based
Procedure, shortened: (§1)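 A549 cells (3.0×10^5) grown 24 h in RPMI 1640 + 10% FBS at 37 °C, 5% CO2, then exposed to compound for 24 h. Total RNA by Trizol, reverse transcribed, hTERT amplified with specific primers. Semi-quantitative and real-time SYBR Green PCR (45 cycles), standard-curve method, normalized to GAPDH. Three independent experiments.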

[2] = tested on: A549; assay: Cytotoxicity against human A549 cells assessed as colony formation at 0.8 uM incubated for 6 days followed by subculturing in compound-free medium measured after 14 days by crystal violet staining method relative to control; assay type: functional
Procedure, shortened: (§2)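 A549 cells from the long-term culture (0.4 or 0.8 μM, medium changed every 3 days, replated every 6 days) were collected on the stated day. 2×10^3 cells seeded per 10-cm dish, fed every 4-5 days. Colonies stained with crystal violet after 14 days and counted; expressed as % of control. Controls under 25 colonies excluded. Three independent experiments.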

[3] = tested on: A549; assay: Binding affinity to human TERT promoter DNA sequence in human A549 cells assessed as telomere restriction fragment length at 0.4 uM after 78 days by TeloTAGGG-based chemiluminescence assay (reference value: 3.4 kb); assay type: cell-based
Procedure, shortened: (§3)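 Genomic DNA from A549 cells kept long-term with 0.4 or 0.8 μM compound (medium changed every 3 days, replated every 6 days). DNA isolated with DNAzol. 2 µg digested with RsaI/HinfI, run on 0.8% agarose, Southern-blotted, hybridized with DIG-labeled telomeric probe, anti-DIG alkaline phosphatase, chemiluminescence. Mean TRF = Σ(ODi)/Σ(ODi/Li).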

[4] = Binding affinity to TSG4 primer DNA (unknown origin) assessed as inhibition of telomerase-mediated extension of primer […] by fluorescence-based TRAP assay
Procedure, shortened: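 Cell-free TRAP. Compound preincubated with TSG4 primer in telomerase buffer (20 mM Tris-HCl pH 7.4, 1.5 mM MgCl2, 63 mM KCl, 1 mM EGTA, 200 µM dNTPs) at 37 °C for 2 h. Crude telomerase (50 ng) from telomerase-transfected HEK293T added, 30 °C for 30 min. Compound removed by phenol-chloroform, products ethanol-precipitated, PCR with FAM-tagged primer, 8% native PAGE, phosphoimaging. IC50 ± SD from three experiments.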

[5] = tested on: A549; assay: Cytotoxicity against human A549 cells assessed as colony formation at 0.4 uM incubated for 78 days followed by subculturing in compound-free medium measured after 14 days by crystal violet staining method relative to control; assay type: functional; procedure, shortened: as §2
[6] = tested on: A549; assay: Binding affinity to human TERT promoter DNA sequence in human A549 cells assessed as decrease in TERT mRNA expression at 6 uM after 24 hrs by semi-quantitative PCR analysis relative to control; assay type: cell-based; design: scale not given: the % may be the effect or the level left; procedure, shortened: as §1
[7] = tested on: A549; assay: Cytotoxicity against human A549 cells assessed as colony formation at 0.8 uM incubated for 30 days followed by subculturing in compound-free medium measured after 14 days by crystal violet staining method relative to control; assay type: functional; procedure, shortened: as §2
[8] = species on record: Homo sapiens; assay: Binding affinity to human TERT2 5'-GGGGGCTGGGCCGGGGACCCGGGAGGGGTCGGGACGGGGCGGGG-3' DNA assessed as induction of intermolecular G-quadruplex formation at 8 to 32 uM after 10 hrs by PAGE analysis
Procedure, shortened: (§4)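 FAM-labeled G-rich strand (2 µM) and complementary C-rich strand (2 µM) with compound in 10 mM Tris-HCl pH 7.4, 100 mM KCl. Heated to 95 °C for 5 min, slowly cooled to 55 °C, held 10 h, then cooled to 4 °C. Duplex vs G-quadruplex resolved on 16% native PAGE with 50 mM KCl (4 °C, 350 V, 10 h) and fluorescence-imaged.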

[9] = tested on: A549; assay: Cytotoxicity against human A549 cells assessed as colony formation at 0.4 uM incubated for 30 days followed by subculturing in compound-free medium measured after 14 days by crystal violet staining method relative to control; assay type: functional; procedure, shortened: as §2
[10] = tested on: A549; assay: Cytotoxicity against human A549 cells assessed as colony formation at 0.4 uM incubated for 6 days followed by subculturing in compound-free medium measured after 14 days by crystal violet staining method relative to control; assay type: functional; procedure, shortened: as §2
[11] = tested on: A549; assay: Binding affinity to human TERT promoter DNA sequence in human A549 cells assessed as telomere restriction fragment length at 0.8 uM after 78 days by TeloTAGGG-based chemiluminescence assay (reference value: 3.4 kb); assay type: cell-based; procedure, shortened: as §3
[12] = tested on: A549; assay: Antiproliferative activity against human A549 cells assessed as decrease in population doubling at 0.4 uM after 78 days; assay type: functional, cell-based
Procedure, shortened: (§5)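 A549 cells (1.5×10^5) seeded in RPMI 1640 + 10% FBS with 0.4 or 0.8 μM perylene or medium only. Medium changed every 3 days. Every 6 days, at confluence, cells were trypsinized, counted by hemocytometer and replated at 1.5×10^5. Population doublings n = (log Pn − log P0)/log 2, cumulated against time. Three independent experiments.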

[13] = tested on: A549; assay: Cytotoxicity against human A549 cells assessed as reduction in colony formation incubated for 30 days followed by subculturing in compound-free medium measured after 14 days by crystal violet staining method; assay type: functional, cell-based; procedure, shortened: as §2
[14] = tested on: A549; assay: Binding affinity to human TERT promoter DNA sequence in human A549 cells assessed as telomere restriction fragment length at 0.8 uM after 6 days by TeloTAGGG-based chemiluminescence assay (reference value: 3.4 kb); assay type: cell-based; procedure, shortened: as §3
[15] = tested on: A549; assay: Induction of senescence in human A549 cells assessed as increase in beta-galactosidase activity at 0.4 to 0.8 uM incubated for 78 days followed by subculturing on compound-free medium measured after 48 hrs by fluorescence microscopic analysis; assay type: functional, cell-based
Procedure, shortened: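 A549 cells from the long-term treatment replated and grown 48 h. Fixed in 2% formaldehyde/0.2% glutaraldehyde for 5 min at RT. Stained overnight with 1 mg/ml X-gal in pH 6 citrate/phosphate buffer with 5 mM ferro/ferricyanide, 150 mM NaCl, 2 mM MgCl2. Enlarged blue cells scored by microscopy.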

[16] = species on record: Homo sapiens; assay: Binding affinity to human telomeric 5'-AGATAGTTAGGGTTAGGGTTAGGGTTAGGGTT-3' DNA assessed as induction of intramoleculsr G-quadruplex formation after 10 hrs by PAGE analysis; procedure, shortened: as §4
[17] = tested on: A549; assay: Binding affinity to human TERT promoter DNA sequence in human A549 cells assessed as telomere restriction fragment length at 0.8 uM after 30 days by TeloTAGGG-based chemiluminescence assay (reference value: 3.3 kb); assay type: cell-based; procedure, shortened: as §3
[18] = tested on: A549; assay: Cytotoxicity against human A549 cells assessed as colony formation at 0.8 uM incubated for 78 days followed by subculturing in compound-free medium measured after 14 days by crystal violet staining method relative to control; assay type: functional; procedure, shortened: as §2
[19] = tested on: A549; assay: Antiproliferative activity against human A549 cells assessed as decrease in cell viability at 0.8 uM after 78 days relative to control; assay type: functional, cell-based; procedure, shortened: as §5
[20] = tested on: A549; assay: Binding affinity to human TERT promoter DNA sequence in human A549 cells assessed as inhibition of telomerase-mediated MTS primer extension after 24 hrs by fluorescence-based TRAP assay; assay type: cell-based
Procedure, shortened: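 A549 cells exposed to compound for 24 h, lysed in CHAPS buffer, protein measured by Bradford. 6 µg lysate protein used as telomerase source in fluorescent TRAP with MTS primer (no G-quadruplex motif), with no phenol-chloroform step. FAM-primer PCR, native PAGE, fluorescence quantified. Mean ± SD of three experiments.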

[21] = species on record: Homo sapiens; assay: Binding affinity to human TERT1 5'-AAGGGGAGGGGCTGGGAGGGCCCGGA-3' DNA assessed as induction of intramoleculsr G-quadruplex formation after 10 hrs by PAGE analysis; procedure, shortened: as §4
[22] = tested on: A549; assay: Binding affinity to human TERT promoter DNA sequence in human A549 cells assessed as telomere restriction fragment length at 0.4 uM after 30 days by TeloTAGGG-based chemiluminescence assay (reference value: 3.3 kb); assay type: cell-based; procedure, shortened: as §3
[23] = tested on: A549; assay: Antiproliferative activity against human A549 cells assessed as decrease in population doubling at 0.8 uM after 78 days relative to control; assay type: functional; design: scale not given: the % may be the effect or the level left; procedure, shortened: as §5
[24] = tested on: A549; assay: Binding affinity to human TERT promoter DNA sequence in human A549 cells assessed as telomere restriction fragment length at 0.4 uM after 6 days by TeloTAGGG-based chemiluminescence assay (reference value: 3.4 kb); assay type: cell-based; procedure, shortened: as §3

Question: With `O=C1c2ccc3c4ccc5c6c(ccc(c7ccc(c2c37)C(=O)N1CCN1CCCCC1)c64)C(=O)N(CCN1CCCCC1)C5=O` as the compound, how does the Activity [1] read?
Answer: Its Activity is “Dose-dependent effect”.

Question: What about the Activity [2] of the same compound?
Answer: Its Activity is 93%.

Question: What about the Activity [3] of the same compound?
Answer: Its Activity is 3 kilobase.

Question: What about the IC50 [4] of the same compound?
Answer: The IC50 was 1400 nM.

Question: What about the inhibition [4] of the same compound?
Answer: The inhibition was “Dose-dependent effect”.

Question: What about the Activity [5] of the same compound?
Answer: Its Activity is 78%.

Question: What about the Activity [6] of the same compound?
Answer: The Activity was 68%.

Question: And the Activity [7]?
Answer: The Activity was 89%.

Question: And the Activity [8]?
Answer: The Activity was “Active”.

Question: And the Activity [9]?
Answer: Its Activity is 96%.

Question: And the Activity [10]?
Answer: The Activity was 95%.

Question: What about the Activity [11] of the same compound?
Answer: Its Activity is 2.7 kilobase.

Question: What about the Activity [12] of the same compound?
Answer: The Activity was “inactive”.

Question: And the Activity [13]?
Answer: The Activity was “Dose-dependent effect”.

Question: What about the Activity [14] of the same compound?
Answer: Its Activity is 3.5 kilobase.

Question: What about the Activity [15] of the same compound?
Answer: The Activity was “inactive”.

Question: What about the Activity [16] of the same compound?
Answer: The Activity was “Dose-dependent effect”.

Question: What about the Activity [17] of the same compound?
Answer: Its Activity is 3.1 kilobase.

Question: What about the Activity [18] of the same compound?
Answer: Its Activity is 66%.

Question: And the Activity [19]?
Answer: The Activity was “inactive”.

Question: What about the Activity [20] of the same compound?
Answer: Its Activity is “Dose-dependent effect”.

Question: And the Activity [21]?
Answer: The Activity was “Dose-dependent effect”.

Question: What about the Activity [22] of the same compound?
Answer: Its Activity is 3.3 kilobase.

Question: And the Activity [23]?
Answer: The Activity was 20%.

Question: What about the Activity [24] of the same compound?
Answer: The Activity was 3.6 kilobase.
